Screens from PubChem.
A selection: hits, their analogues and other compounds. The true share with any hit is near 0.58%.
Cneo AK release: Cryptococcus neoformans lysis via adenylate kinase release; hit rate 0.2% among 360,000; C. neoformans lysis, adenylate kinase release luminescence, 4 h; normalised: neutral wells 0, clomiphene wells 100; lysis activity, % at 15 µM;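 active means mean lysis activity across replicates of at least 80%, whatever share of replicates individually reach that level; inactive means mean lysis activity below 80%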
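Material: C. neoformans cells; Schedule: 4 h static compound exposure, 37 °C, read 1 h post-reagent; Measured by: adenylate kinase release luminescence; Read-out: signal increase indicating cell lysis; Controls: Clomiphene as positive lysis control.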
ERp5 inh: inhibitors of human ERp5. Q15084. ERp5 insulin aggregation, absorbance 650 nm, 90 min. inhibition, % at 9.99 µM. hit rate 0.05% among 350,000;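 active means mean replicate inhibition above about 25%, with every replicate also reaching it, limit read from the data, passing the limit was not always enough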
miR-122 sensor: miR-122 inhibition in Huh7 cells | Huh7 miR-122 Renilla luciferase sensor, 48 h; neutral wells = 0, positive control = 100 | activation (reporter increase), % at 12.5 µM | hit rate 0.3% among 340,000 | AID 602342;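 active means mean replicate activation score at least 90 and every replicate individually at or above 90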;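 further: higher luciferase means less miR-122 activity so hits act as miR-122 inhibitors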
PglD DTNB: PglD (C. jejuni) enzyme inhibition; AID 602405; inhibition, % at 12.5 µM; purified PglD enzyme, DTNB colorimetric CoA detection; hit rate 0.098% among 360,000; in the data active means inhibition above about 16%, passing the limit was not always enough
PvdQ acylase: P. aeruginosa PvdQ acylase inhibition; AID 488965; hit rate 0.063% among 340,000; inhibition, % at 10 µM; purified PvdQ acylase, fluorescence plate reader; in the data active means inhibition above about 30%, passing the limit was not always enough;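 further: 0% = vehicle neutral wells and 100% = reference inhibitor wells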
PDI turbidity: blocks human protein disulfide isomerase activity. PDI insulin aggregation turbidity, A650, 90 min. inhibition, % at 10 µM. hit rate 0.052% among 350,000. AID 588391;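 active means mean inhibition across replicates of 30% or more, whatever share of single replicates reach that level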
Target sequence (P07237 whole entry, looked up): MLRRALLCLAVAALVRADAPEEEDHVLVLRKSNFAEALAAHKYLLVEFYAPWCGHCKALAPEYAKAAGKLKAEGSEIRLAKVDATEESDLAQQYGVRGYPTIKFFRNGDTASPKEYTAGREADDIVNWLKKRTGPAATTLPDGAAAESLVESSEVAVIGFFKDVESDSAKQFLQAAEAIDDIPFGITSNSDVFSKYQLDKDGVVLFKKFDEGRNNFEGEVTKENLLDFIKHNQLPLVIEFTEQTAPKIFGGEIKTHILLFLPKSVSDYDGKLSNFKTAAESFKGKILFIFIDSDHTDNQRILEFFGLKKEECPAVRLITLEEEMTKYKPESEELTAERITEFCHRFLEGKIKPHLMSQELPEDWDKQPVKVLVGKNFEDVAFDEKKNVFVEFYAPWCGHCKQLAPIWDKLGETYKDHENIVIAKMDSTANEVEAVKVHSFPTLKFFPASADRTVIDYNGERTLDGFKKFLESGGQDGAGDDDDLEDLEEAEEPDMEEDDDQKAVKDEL
Numbers without * were called inactive; . = not tested or not shown; ! = not confirmed by another sample; [ ] = remark or other dose.

SMILES	Cneo AK release	ERp5 inh	miR-122 sensor	PglD DTNB	PvdQ acylase	PDI turbidity
Cc1cc(C)nc(NS(=O)(=O)c2ccc(NC(=O)c3ccc(S(=O)(=O)N(C)C)cc3)cc2)n1	-3	-1	-4	-6	5	-3
C[C@H](CO)N1C[C@H](C)[C@H](CN(C)C(=O)c2ccccn2)Oc2ncc(-c3ccccc3)cc2C1=O	81*	1	16[16.7 µM]	2	.	.
COc1ccc2c3c([nH]c2c1)[C@H](CO)N(C(=O)CN(C)C)CC31CCN(CC2CCOCC2)CC1	.	3	.	.	.	.
COc1ccc(S(=O)(=O)N2CCC3(CC2)OCCN3S(=O)(=O)c2cccs2)cc1	-2	0	75	-1	-11	3
O=C(C1CCCCC1)N1CCCc2ccccc21	-1	.	6	-3	-25	1
CNC[C@@H]1Oc2c(NS(=O)(=O)c3ccc(OC)cc3)cccc2C(=O)N([C@H](C)CO)C[C@H]1C	-8	2	-6[16.7 µM]	0	.	.
Cc1ccc(NCc2nnc(SCC(=O)Nc3ccccc3)n2CC2CCCO2)c(C)c1 (configuration not stated)	.	.	151*	.	0	1
CNC[C@H]1Oc2c(NS(=O)(=O)c3cccs3)cccc2C(=O)N([C@H](C)CO)C[C@@H]1C	96*!	3	19[16.7 µM]	-3	-5	3
CCOc1ccc(Cl)cc1S(=O)(=O)NCc1cccnc1	.	.	.	.	-2	-5
COc1ccc(NC(=O)N(C)C[C@H]2Oc3ccc(NS(C)(=O)=O)cc3CC(=O)N([C@H](C)CO)C[C@H]2C)cc1	6	-11	9[16.7 µM]	2	.	.
CNC(=O)C1(c2ccccc2)CCCCC1	0	-1	-12	0	.	11
O=C(NCC[C@@H]1CC[C@H](NC(=O)C2CC2)[C@@H](CO)O1)c1cnccn1	-6	-5	.	3	.	.
C[C@@H]1CN([C@H](C)CO)C(=O)c2cccc(NC(=O)Nc3cccc4ccccc34)c2O[C@@H]1CN(C)C(=O)Nc1ccc(C(F)(F)F)cc1	0	42*	-6[16.7 µM]	0	.	.
COc1cc(C2C3=C(COC3=O)Oc3cc4c(cc32)OCO4)ccc1OC(C)=O (configuration not stated)	.	0	13	.	-21	-4
COc1ccc(NC(=O)N(C)C[C@@H]2Oc3ccc(NC(=O)Nc4ccc(F)cc4)cc3CC(=O)N([C@@H](C)CO)C[C@@H]2C)cc1	1	79*	-3[16.7 µM]	-2	.	.
CC(=O)Nc1ccc(NC(=O)C2CCN(C(=O)c3ccc([N+](=O)[O-])cc3)CC2)cc1	.	-4	.	.	-13	-1
COc1ccc(-c2cccc(-c3cc(=O)oc4cc(OC)cc(OC)c34)c2)cc1	4	9	104*	3	-7	-12
COc1ccc(NS(=O)(=O)c2cccc(NC(=O)c3ccccn3)c2)cc1	-1	-5	34	-1	-7	5
CCCN(CCC)C(=O)c1cc(-c2ccc3c(c2)OCO3)nc2ccccc12	5	.	22	9	1	3
Cn1cnc(S(=O)(=O)N2C[C@H](O)COC[C@H]3O[C@@H](CC(=O)N4CCN(c5ccccc5)CC4)CC[C@@H]32)c1	-1	-9	-5[16.7 µM]	3	.	.
CCc1ccc(C(=O)NC(=S)NCc2cccnc2)cc1	87*	2	.	5	-23	0
COc1ccc(OC)c(S(=O)(=O)N2CCNCC2)c1	1	-3	172*	3	-7	4
CCC(=O)N1[C@H](CO)[C@@H](c2ccc(-c3cccnc3)cc2)[C@@H]1CN(C)C(C)=O	104*	.	-21[16.7 µM]	-2	.	.
COC(=O)C1CCN(C2CC(=O)N(c3cc(C)cc(C)c3)C2=O)CC1 (configuration not stated)	.	3	.	.	36*	17
C[C@H](CO)N1C[C@H](C)[C@H](CN(C)C(=O)CCC(F)(F)F)OCCCC[C@H](C)Oc2ccc(NS(=O)(=O)c3ccc(Cl)cc3)cc2C1=O	3	81*	-9[16.7 µM]	1	.	.
CO[C@@H]1CN(C)C(=O)c2ccc(NC(C)=O)cc2OC[C@H](C)N(CC2CC2)C[C@H]1C	1	5	-17[16.7 µM]	0	.	.
